# According to ChEMBL document CHEMBL3997810, “A Novel Potent Anticancer Compound Optimized from a Natural Oridonin Scaffold Induces Apoptosis and Cell Cycle Arrest through the Mitochondrial Pathway” (J Med Chem, 2017):
# Calls of active or inactive are those of the source. The calls are words filed in the database; no cut-off is given here.
# Key:
# [1] = system: MCF7; experiment: Cell cycle arrest in human MCF7 cells assessed as accumulation at S phase at 0.125 uM after 48 hrs by propidium iodide staining based flow cytometry (reference value: 37.18%); assay type: functional
# Method in brief: (§1)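 MCF-7 cells, 5 × 10^4 per well, seeded overnight, then exposed to 0.125–1 μM compound, or DMSO, for 48 h. Ethanol-fixed (70%, −20 °C, 12 h) and stained with PI/RNase at 37 °C for 30 min. Phase distribution determined by flow cytometry.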
# [2] = system: MCF7; experiment: Cell cycle arrest in human MCF7 cells assessed as accumulation at G2/M phase at 0.5 uM after 48 hrs by propidium iodide staining based flow cytometry (reference value: 13.05%); assay type: functional; method in brief: as §1
# [3] = system: MCF7; experiment: Cell cycle arrest in human MCF7 cells assessed as accumulation at G1 phase at 0.25 uM after 48 hrs by propidium iodide staining based flow cytometry (reference value: 49.77%); assay type: functional; method in brief: as §1
# [4] = system: MCF7; experiment: Induction of ROS generation in human MCF7 cells at 1 uM after 36 hrs in presence of ROS scavenger NAC by DCF-DA staining based flow cytometry; assay type: functional, cell-based
# Method in brief: (§2)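 MCF-7 cells exposed to 0–1 μM compound for 36 h, with DMSO as control; one arm pre-incubated with 2.5 mM NAC. Cells then loaded with DCF-DA at 37 °C for 15 min, harvested and resuspended in PBS. Fraction of DCF-positive cells measured by flow cytometry at Ex 480/Em 525 nm.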
# [5] = system: Mus musculus; experiment: Toxicity in ICR mouse xenografted with […] cells assessed as changes in body weight at 20 mg/kg/day, iv for 3 weeks measured once in 2 days during compound dosing; assay type: organism-based; conditions: in vivo
# Method in brief: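 Mice received 1 × 10^6 tumor cells subcutaneously in the right flank: MCF-7 in male BALB/c nude mice aged six weeks, H22 in male ICR mice aged five weeks. After 7 d they were randomized (six or eight per group). Dosing was 20 mg/kg iv daily in 10% DMF/2% poloxamer/88% saline for 21 or 28 days; saline control. Body weight was recorded every 2 days.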
# [6] = system: Bel-7402; experiment: Cell cycle arrest in human Bel7402 cells assessed as accumulation at G1 phase at 4 uM after 48 hrs by propidium iodide staining based flow cytometry (reference value: 34.61%); assay type: functional
# [7] = system: MCF7; experiment: Induction of apoptosis in human MCF7 cells assessed as decrease in Bcl2 protein expression at 0.5 to 1 uM after 48 hrs by Western blot method; assay type: functional, cell-based
# Method in brief: (§3)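 MCF-7 cells exposed to 0–1 μM compound for 48 h, then lysed on ice. Lysate (20 μg protein) run on 8–12% SDS-PAGE and transferred to PVDF. Probed overnight at 4 °C with primary antibodies, then fluorescent secondaries. Band densities normalized to β-actin. Mean ± SD of three independent experiments.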
# [8] = system: Bel-7402; experiment: Antiproliferative activity against human Bel7402 cells after 72 hrs by MTT assay; assay type: functional, cell-based; conditions: Bel-7402, 72 h
# Method in brief: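 MGC-803 and MCF-7 cells grown in DMEM (MCF-7 with 1× NEAA); Bel-7402 and K562 grown in RPMI 1640; all media with 10% FBS. Cells seeded at 3500/well, pre-incubated 24 h, then exposed to compounds in fresh medium (DMSO ≤0.25%) for 72 h at 37 °C. MTT read-out at 570 nm. Quadruplicate wells, repeated three times; means ± SD (n = 3).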
# [9] = system: MCF7; experiment: Induction of apoptosis in human MCF7 cells after 24 hrs by Annexin-V FITC/propidium iodide staining based flow cytometry; assay type: functional, cell-based
# [10] = system: MCF7; experiment: Induction of apoptosis in human MCF7 cells assessed as live cells at 1 uM after 24 hrs by Annexin-V FITC/propidium iodide staining based flow cytometry (reference value: 97%); assay type: functional
# [11] = system: MCF7; experiment: Induction of apoptosis in human MCF7 cells assessed as decrease in pro-caspase-3 to caspase-3 protein expression ratio after 48 hrs by Western blot method; assay type: functional, cell-based; method in brief: as §3
# [12] = system: MCF7; experiment: Cell cycle arrest in human MCF7 cells assessed as accumulation at S phase at 0.25 uM after 48 hrs by propidium iodide staining based flow cytometry (reference value: 37.18%); assay type: functional; method in brief: as §1
# [13] = system: H22; experiment: Antitumor activity against […] cells xenografted in ICR mouse assessed as tumor growth inhibition at 20 mg/kg/day, iv for 3 weeks; assay type: functional, organism-based
# Method in brief: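 Male ICR mice (5 weeks old) inoculated subcutaneously in the right flank with 1 × 10^6 H22 cells. After 7 d, randomized into groups of eight or six. Dosed iv 20 mg/kg daily in 10% DMF/2% poloxamer/88% saline. Cyclophosphamide 20 mg/kg iv as positive control; saline as negative control. Body weight and tumour volume (L × W²/2) every 2 days; inhibition calculated from final tumour weights.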
# [14] = system: MCF7; experiment: Induction of ROS generation in human MCF7 cells at 1 uM after 36 hrs by DCF-DA staining based flow cytometry (reference value: 3.77%); assay type: functional; method in brief: as §2
# [15] = system: MCF7; experiment: Cell cycle arrest in human MCF7 cells assessed as accumulation at G2/M phase at 0.125 uM after 48 hrs by propidium iodide staining based flow cytometry (reference value: 13.05%); assay type: functional; method in brief: as §1
# [16] = system: MCF7; experiment: Cell cycle arrest in human MCF7 cells assessed as accumulation at G2/M phase at 1 uM after 48 hrs by propidium iodide staining based flow cytometry (reference value: 13.05%); assay type: functional; method in brief: as §1
# [17] = system: MCF7; experiment: Induction of apoptosis in human MCF7 cells assessed as early apoptotic cells at 0.125 uM after 24 hrs by Annexin-V FITC/propidium iodide staining based flow cytometry (reference value: 2.65%); assay type: functional
# [18] = system: MCF7; experiment: Cell cycle arrest in human MCF7 cells assessed as accumulation at G1 phase at 0.5 uM after 48 hrs by propidium iodide staining based flow cytometry (reference value: 49.77%); assay type: functional; method in brief: as §1
# [19] = system: MCF7; experiment: Induction of apoptosis in human MCF7 cells assessed as live cells at 0.125 uM after 24 hrs by Annexin-V FITC/propidium iodide staining based flow cytometry (reference value: 97%); assay type: functional
# [20] = system: MCF7; experiment: Antitumor activity against human MCF7 cells xenografted in Balb/c nude mouse assessed as tumor growth inhibition at 20 mg/kg/day, iv for 4 weeks relative to control; assay type: functional; conditions: 672 h, read-out: TGI
# Method in brief: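 Six-week-old male BALB/c nude mice received 1 × 10^6 MCF-7 cells subcutaneously in the right flank. After 7 d of tumor growth, mice were randomized into groups of six. Dosing was 20 mg/kg iv once daily for 28 days in 10% DMF/2% poloxamer/88% saline. Tumor volume (L × W²/2) and body weight were recorded every 2 days. Inhibition = (1 − mean treated/control tumor weight) × 100%.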
# [21] = system: Bel-7402; experiment: Cell cycle arrest in human Bel7402 cells assessed as accumulation at G2/M phase at 2 uM after 48 hrs by propidium iodide staining based flow cytometry (reference value: 56.61%); assay type: functional
# [22] = Selectivity ratio of IC50 for human L02 cells to IC50 for human Bel7402 cells
# [23] = system: MCF7; experiment: Induction of apoptosis in human MCF7 cells assessed as increase in cytochrome c protein expression at 0.5 to 1 uM after 48 hrs by Western blot method; assay type: functional, cell-based
# Method in brief: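 MCF-7 cells were treated at 0, 0.125, 0.25, 0.5 or 1 μM for 48 h, washed in ice-cold PBS and lysed on ice for 20 min. Lysates were spun at 13,000 g, 4 °C. 20 μg protein was run on SDS-PAGE and blotted to PVDF, probed overnight at 4 °C with primary antibodies, then with fluorescent secondary antibodies. Band density was expressed relative to β-actin; three independent experiments.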
structure (smiles),measurement,setting,value
C=C1C(=O)[C@]23[C@H](OC(=O)/C=C/c4ccccc4)[C@H]1CC[C@H]2[C@]12C=CCC(C)(C)[C@H]1[C@H](O)[C@]3(O)OC2,Activity,[1],33.93%
same,Activity,[2],24.23%
same,Activity,[3],49.37%
same,Activity,[4],inactive
same,Activity,[5],Non-Toxic
same,Activity,[6],27.44%
same,Activity,[7],Active
same,IC50,[8],1.03 µM
same,Activity,[9],Dose-dependent effect
same,Activity,[10],31.2%
same,Activity,[11],Dose-dependent effect
same,Activity,[12],33.9%
same,TGI,[13],Active
same,Activity,[14],24.31%
same,Activity,[15],16.83%
same,Activity,[16],34.23%
same,Activity,[17],4.64%
same,Activity,[18],43.87%
same,Activity,[19],84.9%
same,inhibition in vivo at 20 mg/kg/day,[20],69.8%
same,Activity,[21],58.07%
same,Ratio IC50,[22],4.07
same,Activity,[23],Active
